Reference: ChEMBL document CHEMBL1123873, “N-(heterocyclic alkyl)pyrido[2,1-b]quinazoline-8-carboxamides as orally active antiallergy agents” (J Med Chem, 1987)

What was measured:
Cavia porcellus [1] = organism: Cavia porcellus; assay: Evaluated for inhibition of slow reacting substance of anaphylaxis (SRS-A) induced contractions in guinea pig ileum strips; type: functional
In short: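 Guinea pig ileum strips were contracted with SRS-A at 5.0 units/mL, the level giving 50% of maximal contraction. Each compound was tested in duplicate at three concentrations giving 10–90% inhibition. IC50 was obtained by linear regression.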

Cavia porcellus [2] = assay: (§1) In vivo inhibition of LTE4 (leukotriene)-induced administration; type: functional
Cavia porcellus [3] = assay: as §1; type: functional; remark: listed apart in the source
Thromboxane-A synthase = molecular target: T1, Thromboxane-A synthase (Homo sapiens, UniProt P24557); assay: Inhibition of human platelet thromboxane synthase (TXA2) was determined in human platelets
T1 sequence (P24557 whole entry): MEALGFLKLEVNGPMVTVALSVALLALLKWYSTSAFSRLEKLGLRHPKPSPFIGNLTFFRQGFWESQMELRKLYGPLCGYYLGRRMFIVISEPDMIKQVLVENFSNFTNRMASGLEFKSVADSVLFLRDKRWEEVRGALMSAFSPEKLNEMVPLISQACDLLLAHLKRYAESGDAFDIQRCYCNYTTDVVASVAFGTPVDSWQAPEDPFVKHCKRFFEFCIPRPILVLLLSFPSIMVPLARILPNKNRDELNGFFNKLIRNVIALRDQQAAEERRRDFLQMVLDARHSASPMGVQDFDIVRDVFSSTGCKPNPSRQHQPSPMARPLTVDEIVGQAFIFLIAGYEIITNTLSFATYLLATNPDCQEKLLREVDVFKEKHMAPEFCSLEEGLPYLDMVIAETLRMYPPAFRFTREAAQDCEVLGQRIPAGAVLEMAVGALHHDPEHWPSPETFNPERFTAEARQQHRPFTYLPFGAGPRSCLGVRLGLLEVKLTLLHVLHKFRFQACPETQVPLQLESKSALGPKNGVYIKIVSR
In short: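 The enzyme source was microsomal fractions of human platelets. Conversion of [14C]PGH2 to [14C]TXB2 ran 2 min at 22 °C and was then stopped. Products were ether-extracted, separated by TLC and counted. Compounds were tested in triplicate at three log-spaced concentrations, and IC50 was obtained by linear regression.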

Rattus norvegicus [4] = assay: In vivo inhibition of LTE4 (leukotriene)-induced skin wheal formation in rat and percent inhibition was reported at 100 mg/Kg administered perorally; conditions: po
Rattus norvegicus [5] = assay: In vivo inhibition of LTE4 (leukotriene)-induced skin wheal formation in rat and percent inhibition was reported at 10 mg/Kg administered intravenously; conditions: iv
Cavia porcellus [6] = assay: In vivo inhibition of LTE4 (leukotriene)-induced bronchoconstrictions in guinea pig and percent inhibition was reported at 10 mg/Kg administered intravenously; type: functional; conditions: iv
In short: (§2)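 Guinea pigs pretreated with propranolol were challenged with LTE4. The drug was given either 10 mg/kg iv 30 s before challenge or 100 mg/kg orally 2 h before. Bronchoconstriction was scored as percent inhibition versus control animals. Oral ID50 was calculated from varying oral doses.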

Cavia porcellus [7] = assay: In vivo inhibition of LTE4 (leukotriene)-induced bronchoconstrictions in guinea pig and percent inhibition was reported at 100 mg/Kg administered perorally; type: functional; conditions: po; in short: as §2
Rattus norvegicus [8] = assay: In vivo inhibition of LTE4 (leukotriene)-induced skin wheal formation in rat
Cavia porcellus [9] = assay: In vivo inhibition of LTE4 (leukotriene)-induced bronchoconstrictions in guinea pig and ID50 was reported perorally; type: functional; in short: as §2
Cavia porcellus [10] = organism: Cavia porcellus; assay: Ability to inhibit bronchoconstriction induced in actively sensitized guinea pig by antigen-induced de novo biosynthesis of SRS-A; type: functional
Rattus norvegicus [11] = assay: Compound was evaluated in vivo by rat passive cutaneous anaphylaxis test (PCA) after oral administration; type: functional
Cavia porcellus [12] = organism: Cavia porcellus; assay: Ability to inhibit bronchoconstriction in guinea pig induced by histamine
Rattus norvegicus [13] = assay: In vivo inhibition of LTE4 (leukotriene)-induced skin wheal formation in rat; remark: listed apart in the source
Cavia porcellus [14] = organism: Cavia porcellus; assay: Ability to inhibit bronchoconstriction in guinea pig induced by platelet activating factor
Rattus norvegicus [15] = assay: Compound was evaluated in vivo by rat passive cutaneous anaphylaxis test (PCA)after oral administration; conditions: read-out: ID50 (the source's name)
Cavia porcellus [16] = assay: In vivo inhibition of LTE4 (leukotriene)-induced bronchoconstrictions in guinea pig after oral administration; type: functional; in short: as §2
Rattus norvegicus [17] = assay: In vivo inhibition of LTE4 (leukotriene)-induced skin wheal formation in rat determined after (iv) administration of a dose of 10 mg/kg
Rattus norvegicus [18] = assay: In vivo inhibition of LTE4 (leukotriene)-induced skin wheal formation in rat determined after (po) administration of a dose of 100 mg/Kg

IC50 (Cavia porcellus [1])	IC50 (Thromboxane-A synthase)	SMILES	other results
1 µM	0.1 µM	CC(C)c1ccc2nc3ccc(C(=O)NCCCCCc4cccnc4)cn3c(=O)c2c1.Cl.Cl	Inhibition (Cavia porcellus [2]): 84%; Inhibition (Cavia porcellus [3]): 21%; inhibition in vivo at 100 mg/kg (Rattus norvegicus [4]): 65%; inhibition in vivo at 10 mg/kg (Rattus norvegicus [5]): 61%
0.8 µM	0.05 µM	CC(C)c1ccc2nc3ccc(C(=O)NCCCCOc4cccnc4)cn3c(=O)c2c1.Cl.Cl	inhibition in vivo at 10 mg/kg (Cavia porcellus [6]): 94%; inhibition in vivo at 100 mg/kg (Cavia porcellus [7]): 60%; IC50 (Rattus norvegicus [8]): 100 mg/kg; inhibition in vivo at 100 mg/kg (Rattus norvegicus [4]): 56%; inhibition in vivo at 10 mg/kg (Rattus norvegicus [5]): 64%
1 µM	0.1 µM	CC(C)c1ccc2nc3ccc(C(=O)NCCCCc4ccncc4)cn3c(=O)c2c1.Cl.Cl	ID50 mg/kg (Cavia porcellus [9]): 57; inhibition in vivo at 10 mg/kg (Cavia porcellus [6]): 89%; inhibition in vivo at 100 mg/kg (Cavia porcellus [7]): 73%; IC50 (Rattus norvegicus [8]): 90 mg/kg; inhibition in vivo at 100 mg/kg (Rattus norvegicus [4]): 63%; inhibition in vivo at 10 mg/kg (Rattus norvegicus [5]): 54%
10 µM	4 µM	CC(C)c1ccc2nc3ccc(C(=O)NCCc4cccnc4)cn3c(=O)c2c1	
1 µM	> 10 µM	CC(C)c1ccc2nc3ccc(C(=O)NCCCCc4ccccn4)cn3c(=O)c2c1	
> 10 µM	0.2 µM	CC(C)c1ccc2nc3ccc(C(=O)NCCCCCCCc4cccnc4)cn3c(=O)c2c1	
1 µM	0.2 µM	CC(C)c1ccc2nc3ccc(C(=O)NCCCCc4cccnc4)cn3c(=O)c2c1	ID50 mg/kg (Cavia porcellus [16]): 60; Inhibition (Cavia porcellus [2]): 94%; Inhibition (Cavia porcellus [3]): 76%; IC50 (Rattus norvegicus [8]): 70 mg/kg; inhibition in vivo at 10 mg/kg (Rattus norvegicus [17]): 60%; inhibition in vivo at 100 mg/kg (Rattus norvegicus [18]): 61%
1 µM		CC(C)c1ccc2nc3ccc(C(=O)NCCCCCCc4cccnc4)cn3c(=O)c2c1	inhibition in vivo at 10 mg/kg (Cavia porcellus [6]): 71%; inhibition in vivo at 100 mg/kg (Cavia porcellus [7]): 28%; inhibition in vivo at 100 mg/kg (Rattus norvegicus [4]): 62%; inhibition in vivo at 10 mg/kg (Rattus norvegicus [5]): 70%
5 µM	0.2 µM	CC(C)c1ccc2nc3ccc(C(=O)NCCCCc4cncnc4)cn3c(=O)c2c1	
5 µM	0.1 µM	CC(C)c1ccc2nc3ccc(C(=O)NCCCc4cccnc4)cn3c(=O)c2c1	

Second part, the compound before the results:

SMILES	IC50 (Cavia porcellus [1])	IC50 (Thromboxane-A synthase)	other results
O=C(O)c1ccc(OCCn2ccnc2)cc1 [DAZOXIBEN]	> 10 µM		inhibition in vivo at 10 mg/kg (Cavia porcellus [6]): 88%; inhibition in vivo at 100 mg/kg (Cavia porcellus [7]): 81%; inhibition in vivo at 100 mg/kg (Rattus norvegicus [4]): 11%; inhibition in vivo at 10 mg/kg (Rattus norvegicus [5]): 9%
O=C(NCCCCc1cccnc1)c1ccc2nc3ccc(O)cc3c(=O)n2c1	3 µM	0.05 µM	
O=C(NCCCCc1cccnc1)c1ccc2nc3cc(Cl)ccc3c(=O)n2c1	8 µM	0.02 µM	
Cc1ccc2nc3ccc(C(=O)NCCCCc4cccnc4)cn3c(=O)c2c1	5 µM	0.1 µM	
O=C(NCCCCc1cccnc1)c1ccc2nc3cc4c(cc3c(=O)n2c1)CCCC4	9 µM	0.3 µM	
Cc1cc2nc3ccc(C(=O)NCCCCc4cccnc4)cn3c(=O)c2cc1C	7 µM	0.1 µM	
COc1ccc2c(=O)n3cc(C(=O)NCCCCc4cccnc4)ccc3nc2c1	> 10 µM	0.02 µM	
CC(CCc1cccnc1)NC(=O)c1ccc2nc3ccc(C(C)C)cc3c(=O)n2c1 (centres undefined)	5 µM	0.3 µM	
CC(C)c1ccc2nc3ccc(C(=O)N(C)CCCCc4cccnc4)cn3c(=O)c2c1	1 µM	0.6 µM	
CC(C)c1ccc2nc3ccc(C(=O)NCCCCn4ccnc4)cn3c(=O)c2c1.Cl.Cl	1 µM	0.2 µM	ID50 mg/kg (Cavia porcellus [10]): 50; ID50 mg/kg (Cavia porcellus [9]): 47; inhibition in vivo at 10 mg/kg (Cavia porcellus [6]): 87%; inhibition in vivo at 100 mg/kg (Cavia porcellus [7]): 87%; ID50 mg/kg (Rattus norvegicus [11]): 20; ID50 mg/kg (Cavia porcellus [12]): 39; IC50 (Rattus norvegicus [13]): 46 mg/kg; ID50 mg/kg (Cavia porcellus [14]): 13; inhibition in vivo at 100 mg/kg (Rattus norvegicus [4]): 63%; inhibition in vivo at 10 mg/kg (Rattus norvegicus [5]): 26%
Cc1nccn1CCCCNC(=O)c1ccc2nc3ccc(C(C)C)cc3c(=O)n2c1	9 µM	5 µM	
CC(C)Oc1ccc2nc3ccc(C(=O)NCCCCc4cccnc4)cn3c(=O)c2c1	10 µM	0.06 µM	
CC(CCCc1cccnc1)NC(=O)c1ccc2nc3ccc(C(C)C)cc3c(=O)n2c1 (centres undefined)	8 µM	1 µM	
CC(C)c1ccc2nc3ccc(C(=O)O)cn3c(=O)c2c1			ED50 (Rattus norvegicus [15]): 0.45 mg/kg
O=C(NCCCCc1cccnc1)c1ccc2nc3ccccc3c(=O)n2c1	5 µM	0.02 µM	
COc1ccc2nc3ccc(C(=O)NCCCCc4cccnc4)cn3c(=O)c2c1	10 µM	0.2 µM	
O=C(NCCCCc1cccnc1)c1ccc2nc3ccc(Br)cc3c(=O)n2c1	> 10 µM	0.1 µM	
CC(C)c1ccc2nc3ccc(C(=O)NC(C)(C)CCCc4cccnc4)cn3c(=O)c2c1	5 µM	0.5 µM	
CC(C)c1ccc2nc3ccc(C(=O)NCCSCc4cccnc4)cn3c(=O)c2c1	5 µM	0.6 µM	
CCCc1c(OCC(O)COc2ccc3c(=O)cc(C(=O)O)oc3c2CCC)ccc(C(C)=O)c1O (centres undefined) [FPL-55712]		10 µM	inhibition in vivo at 10 mg/kg (Cavia porcellus [6]): 98%; inhibition in vivo at 100 mg/kg (Cavia porcellus [7]): 23%; inhibition in vivo at 100 mg/kg (Rattus norvegicus [4]): 2%; inhibition in vivo at 10 mg/kg (Rattus norvegicus [5]): 88%
